Results published in the array DNA melting data of Ke et al. (doi:10.1101/2024.01.08.574731).

Legend:
[1] = melting temperature; fluorescence melt of hairpins on a sequencing array, two-state fit, raised by 9.35 °C to match UV melts; details: sodium 0.088 M
How it was run: (§1)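 Library hairpins on a sequenced MiSeq flow cell carried annealed Cy3 and quencher oligos, and their Cy3 fluorescence was imaged in 50 mM Na-HEPES pH 8.0 with 25 mM NaCl, in 2.5 °C steps up to 60 °C. Signals were normalised to Cy3 before quenching and to control constructs. Melting temperature and folding enthalpy were obtained from bootstrapped two-state fits, combined by inverse-variance weighting across four replicates, and the fitted temperatures were then raised by 9.35 °C to match UV melts.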

[2] = folding enthalpy; higher = less favourable; fluorescence melt of hairpins on a sequencing array, two-state fit; details: sodium 0.088 M
How it was run: as §1

| Sequence | Tm [1] | folding enthalpy [2] |
| --- | --- | --- |
| GGCTTCGAAAGAACGCC ((((((....))).))) | 50.9 °C | -22.7 kcal/mol |
| GCAACCGAAAGGTTATGC ((((((....)))..))) | 44.1 °C | -12.3 kcal/mol |
| GTGATCCGAAAGGAGCAC (((.(((....))).))) | 66.4 °C | -41.5 kcal/mol |
| GGATACGGAAACGTATTC (.(((((....))))).) | 45.2 °C | -24.8 kcal/mol |
| GGGGTTGGAAACAGCTCC ((.(.((....)).).)) | 37 °C | -24.6 kcal/mol |
| GAGAGCGGAAACGCTTTC ((.((((....)))).)) | 46.4 °C | -17.3 kcal/mol |
| GCATATGAAAATATGC ((((((....)))))) | 52.9 °C | -29.2 kcal/mol |
| GCGGTGGCGAAAGCCCGC (((..(((....)))))) | 66.9 °C | -23.3 kcal/mol |
| GCCCAGGGAAACCCGGGC ((((.((....)).)))) | 57.8 °C | -37.4 kcal/mol |
| GCGAATTCGAAAGAACGC (((..(((....)))))) | 40.5 °C | -20.4 kcal/mol |
| GTGGACGGAAACACCCAC ((((..(....)..)))) | 30.4 °C | -12.2 kcal/mol |
| GACGTCGGAAACGACATC ((.((((....)))).)) | 37.2 °C | -12.7 kcal/mol |
| GGGCAGGGAAACCCACCC (((..((....))..))) | 34.8 °C | -24.5 kcal/mol |
| GCAGTCGGAAACGGTTGC (((..((....))..))) | 42.4 °C | -25.8 kcal/mol |
| GATCGAGGCTCGATC ((((((...)))))) | 55.5 °C | -42.1 kcal/mol |
| GATCTATTGGTAGATC ((((((....)))))) | 44.2 °C | -30.4 kcal/mol |
| GCGACGCGAAAGCAGCGC (((..((....))..))) | 65.7 °C | -30.3 kcal/mol |
| GATCAAGTCGTTGATC ((((((....)))))) | 48 °C | -39.2 kcal/mol |
| GGTAGTGAAAACTACC ((((((....)))))) | 58.5 °C | -33.4 kcal/mol |

| Sequence | Tm [1] | folding enthalpy [2] |
| --- | --- | --- |
| GGGAACGGAAACGTTCTC (.(((((....))))).) | 52.9 °C | -18.2 kcal/mol |
| GGATATGGAAACATATCC (((((((....))))))) | 54.7 °C | -47 kcal/mol |
| GGATCGGGAAACTGATCC (((((.(....).))))) | 52.4 °C | -39.1 kcal/mol |
| CGCGGAACGATCCGCG ((((((....)))))) | 67.6 °C | -31.8 kcal/mol |
| GATCCGCCAGCGGATC ((((((....)))))) | 65.2 °C | -44.9 kcal/mol |
| GCATTCCGAAAGGATTGC (((.(((....))).))) | 54.4 °C | -35.6 kcal/mol |
| GATCGGATAGCCGATC ((((((....)))))) | 55.4 °C | -29.6 kcal/mol |
| GATCTTTCGGAAGATC ((((((....)))))) | 43.9 °C | -33.4 kcal/mol |
| GCCCAGCGAAAGCTTCGC ((..(((....)))..)) | 40.3 °C | -6.41 kcal/mol |
| GATCCAGTTTTGGATC ((((((....)))))) | 52.4 °C | -41.6 kcal/mol |
| GCGTATACGAAAGTACGC (((..(((....)))))) | 51.6 °C | -35.4 kcal/mol |
| GCGTACAACGC ((((...)))) | 55.6 °C | -22.4 kcal/mol |
| GATCTGACCCCAGATC ((((((....)))))) | 45.8 °C | -34.3 kcal/mol |
| GCCCACGAAAGTGGTGGC ((((((....)))..))) | 55.4 °C | -13.8 kcal/mol |
| GCGATGCGAAAGCCTTGC ((.(.((....)).).)) | 36.3 °C | -25.4 kcal/mol |
| GAGAGAGCGAAAGCTCTC (((..(((....)))))) | 56.7 °C | -9.57 kcal/mol |
| GTACGGGGAAACCTGTGC (.((.((....)).)).) | 37.3 °C | -25.8 kcal/mol |
| GGACCCGAAAGGGGATCC ((((((....)))..))) | 51.4 °C | -14.8 kcal/mol |
| CGGCACGGAAACGTCCG (((.(((....)))))) | 47.9 °C | -21.8 kcal/mol |
